Assay results reported in ChEMBL document CHEMBL1955783, “Identification and optimization of small molecule antagonists of vasoactive intestinal peptide receptor-1 (VIPR1)” (Bioorg Med Chem Lett, 2012).
Calls of active or inactive are those of the source. The calls are words filed in the database; no cut-off is given here.

How the values were obtained:
[1] = tested on: NCI-H727; assay: Cytotoxicity against human NCI-H727 cells expressing VIPR1 up to 10 uM in presence of 2% serum; type: functional, cell-based
Summary of the method: (§1)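 Cell proliferation in H727, H1299 and Calu6 lines, chosen for high VIPR1 expression. Medium held 2% serum to limit albumin sequestration. Compounds were tested at concentrations up to 10 µM.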

[2] = tested on: Calu-6; assay: Cytotoxicity against human Calu6 cells expressing VIPR1 up to 10 uM in presence of 2% serum; type: functional, cell-based; summary of the method: as §1
[3] = target: T1, Vasoactive intestinal polypeptide receptor 1 (Rattus norvegicus, UniProt P30083); assay: Antagonist activity at vasoactive intestinal peptide receptor 1 in rat RKE cells assessed as inhibition of VIP-induced intracellular cAMP accumulation incubated for 15 mins prior to VIP-stimulation measured after 30 mins by HTRF assay
T1 sequence (P30083 whole entry): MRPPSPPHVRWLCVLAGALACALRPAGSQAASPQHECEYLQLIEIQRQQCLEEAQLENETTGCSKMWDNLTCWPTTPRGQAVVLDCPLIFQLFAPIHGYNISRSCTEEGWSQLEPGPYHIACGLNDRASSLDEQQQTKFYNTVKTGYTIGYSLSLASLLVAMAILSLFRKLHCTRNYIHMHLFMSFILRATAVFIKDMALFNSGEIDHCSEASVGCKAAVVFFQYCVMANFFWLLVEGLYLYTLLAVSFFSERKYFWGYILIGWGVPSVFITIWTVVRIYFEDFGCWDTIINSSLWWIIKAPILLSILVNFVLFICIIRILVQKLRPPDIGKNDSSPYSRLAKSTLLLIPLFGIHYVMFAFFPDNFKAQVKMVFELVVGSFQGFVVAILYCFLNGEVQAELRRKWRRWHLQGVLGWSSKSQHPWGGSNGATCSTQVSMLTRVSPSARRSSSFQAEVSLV

[4] = Plasma protein binding in mouse; type: ADME, cell-free; conditions: read-out: PPB (converted)
[5] = tested on: NCI-H1299; assay: Cytotoxicity against human NCI-H1299 cells expressing VIPR1 up to 10 uM in presence of 2% serum; type: functional, cell-based; summary of the method: as §1
[6] = Plasma protein binding in human; type: ADME, cell-free; conditions: read-out: PPB (converted)
[7] = target: T2, Vasoactive intestinal polypeptide receptor 1 (Rattus norvegicus) (UniProt P30083); assay: Displacement of [125I]VIP from vasoactive intestinal peptide receptor 1 in rat RKE cell membrane after 3 hrs by TopCount assay; type: cell membranes
T2 sequence (whole entry): T1 sequence (P30083 whole entry)
Summary of the method: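 Membranes from RKE-VIPR cells, 5 µg/well final, preincubated 10 min at room temperature with wheat germ agglutinin-coated PVT beads in 50 mM HEPES, 5 mM MgCl2, 1 mM CaCl2, 0.1% BSA. IC50 taken from a four-parameter logistic fit after subtracting nonspecific binding, defined with excess VIP.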

| IC50 [3] [nM] | fraction unbound [4] | fraction unbound [6] | Activity [7] | Structure (SMILES) | Activity [1] | Activity [2] | Activity [5] |
| --- | --- | --- | --- | --- | --- | --- | --- |
| 740 | 0.1 | 0.1 | Active | CC(C)c1cc(C(C)(C)C)cc(-c2ccc(F)cc2)c1CO | inactive | inactive | inactive |
| 81 | – | – | Active | Cc1ccc(-c2cc(C(C)(C)C)cc(C(C)C)c2CO)cc1C | inactive | inactive | inactive |
